Data reported in ChEMBL document CHEMBL1153092, “Discovery of novel thieno[2,3-d]pyrimidin-4-yl hydrazone-based inhibitors of cyclin D1-CDK4: synthesis, biological evaluation and structure-activity relationships. Part 2” (Bioorg Med Chem, 2009).
≈ marks a conversion by molar mass, not a printed value. Calls of active or inactive are those of the source. The calls are words filed in the database; no cut-off is given here.

How the values were obtained:
[1] = Selectivity for CDK4/Cyclin D1 over CDK2/Cyclin E
Outline: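 Selectivity was calculated as CDK2 IC₅₀ divided by CDK4 IC₅₀, using the Rb-phosphorylation kinase assay values.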

[2] = test system: PC-6; assay: Cytotoxicity against human PC6 cells after 3 days by MTT assay; assay type: functional, cell-based; conditions: PC-6, 72 h
Outline: (§1)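 Cells (PC-6 shown) were kept in RPMI 1640 with 10% FBS and plated on day 0. Compound, serially diluted in DMSO, was added on day 1 at ten concentrations. Viable cells were counted by MTT after 3 days of culture. The 50% growth-inhibition concentration was solved from 100×[(T−T₀)/(C−T₀)]=50, where T₀ is the optical density at time zero.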

[3] = test system: HCT-116; assay: Cytotoxicity against human HCT116 cells after 3 days by MTT assay; assay type: functional, cell-based; conditions: HCT-116, 72 h; outline: as §1
[4] = molecular target: Cyclin-dependent kinase 4/cyclin D1 (Homo sapiens, UniProt P11802); assay: Inhibition of CDK4/Cyclin D1 expressed in Sf9 cells assessed as inhibition of Rb phosphorylation
Outline: (§2)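 CDK4/cyclin D1 or CDK2/cyclin E was purified from baculovirus-infected Sf-9 cells. The substrate was bacterial GST-Rb on glutathione-sepharose beads, with [³³P]ATP. Reactions ran 30 min at 30 °C in filter plates, were washed four times and counted. IC₅₀ (µg/mL) came from dose–response curves, as the mean of at least two determinations.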

[5] = molecular target: Cyclin-dependent kinase 2/cyclin E1 (Homo sapiens, UniProt P24941); assay: Inhibition of CDK2/Cyclin E expressed in Sf9 cells assessed as inhibition of Rb phosphorylation; outline: as §2
[6] = Aqueous solubility of compound; assay type: physicochemical; conditions: water (aqueous)
[7] = test system: HCT-116; assay: Cell cycle arrest in human HCT116 cells assessed as decrease in accumulation at G2/M phase at 100 ng/mL after 16 hrs using propidium iodide staining by flow cytometry; assay type: functional, cell-based
Outline: (§3)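 HCT116 cells were treated for 16 h with compound at concentrations in ng/mL, with DMSO as control. Cells were then collected and their DNA content was analysed by flow cytometry. The percentages of cells in G0/G1, S and G2/M were quantified.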

[8] = test system: HCT-116; assay: Antitumor activity against human HCT116 cells xenografted in BALB/c mouse assessed as tumor induced mouse death at 260 mg/kg, iv qd for 4 days; assay type: functional, organism-based; design: dose 260 mg/kg
Outline: (§4)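 HCT116 tumour cells implanted s.c. in right hind limb of male BALB/c-nu/nu mice aged 5 or 6 weeks. Dosing began once tumours averaged 80–100 mm³, with compound in 20% Captisol solution given iv or po once daily for 4 days (qdx4). Tumour volume was measured periodically by caliper and body weight was followed. Maximum inhibition of tumour volume and maximum body weight loss are reported with their day after first dose. Deaths were scored as from toxicity or from tumour, out of 5 mice.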

[9] = test system: HCT-116; assay: Cell cycle arrest in human HCT116 cells assessed as decrease in accumulation at S phase at 100 ng/mL after 16 hrs using propidium iodide staining by flow cytometry; assay type: functional, cell-based; outline: as §3
[10] = test system: HCT-116; assay: Antitumor activity against human HCT116 cells xenografted in BALB/c mouse assessed as maximum tumor volume inhibition rate at 260 mg/kg, iv qd for 4 days measured 5 days post dose; assay type: functional; outline: as §4
[11] = test system: HCT-116; assay: Cell cycle arrest in human HCT116 cells assessed as accumulation at G1 phase at 100 ng/mL after 16 hrs using propidium iodide staining by flow cytometry; assay type: functional; outline: as §3
[12] = test system: Mus musculus; assay: Toxicity in human HCT116 cells xenografted BALB/c mouse assessed as mouse mortality at 260 mg/kg, iv qd for 4 days; assay type: organism-based, HCT-116; design: dose 260 mg/kg, route intravenous; conditions: in vivo, 96 h
Outline: (§5)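 HCT116 cells implanted subcutaneously in right hind limb of male BALB/c-nu/nu mice aged 5 or 6 weeks; dosing began once tumours averaged 80–100 mm³. Compound in 20% Captisol solution given iv or po once daily for 4 days (qdx4). Tumour volume measured periodically by caliper. Deaths scored as toxicity deaths/tumour deaths/mice used, n=5 per group.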

[13] = test system: Mus musculus; assay: Toxicity in human HCT116 cells xenografted BALB/c mouse assessed as maximum body weight loss rate at 260 mg/kg, iv qd for 4 days; assay type: organism-based, HCT-116; design: dose 260 mg/kg, route intravenous; conditions: in vivo, 96 h; outline: as §4
[14] = test system: HCT-116; assay: Antitumor activity against human HCT116 cells xenografted in BALB/c mouse assessed as tumor induced mouse death at 300 mg/kg, iv qd for 4 days; assay type: functional, organism-based; design: dose 300 mg/kg; outline: as §4
[15] = test system: Mus musculus; assay: Toxicity in human HCT116 cells xenografted BALB/c mouse assessed as maximum body weight loss rate at 300 mg/kg, iv qd for 4 days measured 1 days post dose; assay type: organism-based, HCT-116; design: dose 300 mg/kg, route intravenous; conditions: in vivo, 24 h; outline: as §4
[16] = test system: Mus musculus; assay: Toxicity in human HCT116 cells xenografted BALB/c mouse assessed as mouse mortality at 300 mg/kg, iv qd for 4 days; assay type: organism-based, HCT-116; design: dose 300 mg/kg, route intravenous; conditions: in vivo, 96 h; outline: as §5
[17] = test system: HCT-116; assay: Cell cycle arrest in human HCT116 cells assessed as accumulation at G1 phase at 50 ng/mL after 16 hrs using propidium iodide staining by flow cytometry; assay type: functional; outline: as §3
[18] = test system: HCT-116; assay: Antitumor activity against human HCT116 cells xenografted in BALB/c mouse assessed as maximum tumor volume inhibition rate at 300 mg/kg, iv qd for 4 days measured 7 days post dose; assay type: functional; outline: as §4
[19] = test system: HCT-116; assay: Antitumor activity against human HCT116 cells xenografted in BALB/c mouse assessed as tumor induced mouse death at 350 mg/kg, po qd for 4 days; assay type: functional, organism-based; design: dose 350 mg/kg; outline: as §4
[20] = test system: Mus musculus; assay: Toxicity in human HCT116 cells xenografted BALB/c mouse assessed as maximum body weight loss rate at 300 mg/kg, iv qd for 4 days measured 7 days post dose; assay type: organism-based, HCT-116; design: dose 300 mg/kg, route intravenous; conditions: in vivo, 168 h; outline: as §4
[21] = test system: HCT-116; assay: Antitumor activity against human HCT116 cells xenografted in BALB/c mouse assessed as maximum tumor volume inhibition rate at 350 mg/kg, po qd for 4 days measured 6 days post dose; assay type: functional; outline: as §4
[22] = test system: Mus musculus; assay: Toxicity in human HCT116 cells xenografted BALB/c mouse assessed as maximum body weight loss rate at 350 mg/kg, po qd for 4 days measured 5 days post dose; assay type: organism-based, HCT-116; design: dose 350 mg/kg, route oral; conditions: in vivo, 120 h; outline: as §4
[23] = test system: HCT-116; assay: Cell cycle arrest in human HCT116 cells assessed as accumulation at G1 phase at 60 ng/mL after 16 hrs using propidium iodide staining by flow cytometry; assay type: functional; outline: as §3
[24] = test system: HCT-116; assay: Antitumor activity against human HCT116 cells xenografted in BALB/c mouse assessed as maximum tumor volume inhibition rate at 300 mg/kg, iv qd for 4 days measured 9 days post dose; assay type: functional; outline: as §4
[25] = test system: Mus musculus; assay: Toxicity in human HCT116 cells xenografted BALB/c mouse assessed as mouse mortality at 350 mg/kg, po qd for 4 days; assay type: organism-based, HCT-116; design: dose 350 mg/kg, route oral; conditions: in vivo, 96 h; outline: as §5

Chain of Cyclin-dependent kinase 4/cyclin D1 (P11802 whole entry): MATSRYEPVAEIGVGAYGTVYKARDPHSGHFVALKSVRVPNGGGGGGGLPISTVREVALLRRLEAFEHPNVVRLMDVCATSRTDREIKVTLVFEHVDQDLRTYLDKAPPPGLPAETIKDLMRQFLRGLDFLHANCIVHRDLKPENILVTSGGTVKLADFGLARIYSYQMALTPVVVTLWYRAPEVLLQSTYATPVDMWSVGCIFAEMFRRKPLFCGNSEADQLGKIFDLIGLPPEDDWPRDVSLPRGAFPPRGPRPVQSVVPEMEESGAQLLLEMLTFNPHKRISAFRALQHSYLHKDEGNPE
Chain of Cyclin-dependent kinase 4/cyclin D1 (P24385 whole entry, further chain): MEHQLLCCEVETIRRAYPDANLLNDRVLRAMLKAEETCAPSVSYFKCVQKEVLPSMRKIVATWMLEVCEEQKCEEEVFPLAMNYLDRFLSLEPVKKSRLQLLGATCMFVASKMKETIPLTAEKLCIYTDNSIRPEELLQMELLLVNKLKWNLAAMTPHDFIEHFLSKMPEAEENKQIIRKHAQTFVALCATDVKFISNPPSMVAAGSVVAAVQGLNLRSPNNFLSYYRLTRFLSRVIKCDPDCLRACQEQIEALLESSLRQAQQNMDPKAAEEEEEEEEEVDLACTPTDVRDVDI

Row | Selectivity ratio [1] | IC50 [4] | IC50 [5] | SMILES | IC50 [2] | IC50 [3] | other results
1 | 7.8 | 210 nM | 1630 nM | CN(C)Cc1ccc(/C=N/Nc2ncnc3sc(C(C)(C)C)cc23)cc1 | 0.107 µg/mL (≈ 0.291 µM) | 0.128 µg/mL (≈ 0.348 µM) | 
2 | 10.4 | 70.4 nM | 729 nM | CN(CCO)Cc1ccc(/C=N/Nc2ncnc3sc(C(C)(C)C)cc23)cc1 | 0.124 µg/mL (≈ 0.312 µM) | 0.169 µg/mL (≈ 0.425 µM) | 
3 | 0.4 | 2760 nM | 1100 nM | CC(C)(C)c1cc2c(N/N=C/c3ccc(C(=O)O)cc3)ncnc2s1 | 7.22 µg/mL (≈ 20.4 µM) | 9.99 µg/mL (≈ 28.2 µM) | 
4 | 42.3 | 70.7 nM | 2990 nM | CN(C)Cc1cccc(/C=N/Nc2ncnc3sc(C(C)(C)C)cc23)c1 | 0.598 µg/mL (≈ 1.63 µM) | 0.405 µg/mL (≈ 1.1 µM) | 
5 | 76.2 | 61.9 nM | 4710 nM | CC(C)(C)c1cc2c(N/N=C/c3ccc(CN)cc3)ncnc2s1 | 0.214 µg/mL (≈ 0.63 µM) | 0.334 µg/mL (≈ 0.984 µM) | 
6 | 10.4 | 263 nM | 2740 nM | CN1Cc2ccc(/C=N/Nc3ncnc4sc(C(C)(C)C)cc34)cc2C1 | 0.05 µg/mL (≈ 0.137 µM) | 0.088 µg/mL (≈ 0.241 µM) | 
7 |  | > 61300 nM | 33700 nM | CC(C)(C)c1cc2c(N/N=C/c3ccc(O)cc3)ncnc2s1 | > 10 µg/mL | 0.844 µg/mL (≈ 2.59 µM) | 
8 | 0.7 | 1170 nM | 764 nM | CC(C)(C)c1cc2c(N/N=C/c3ccc(CO)cc3)ncnc2s1 | 0.556 µg/mL (≈ 1.63 µM) | 0.665 µg/mL (≈ 1.95 µM) | 
9 |  | > 47900 nM | 2920 nM | CN(C)S(=O)(=O)c1ccc(/C=N/Nc2ncnc3sc(C(C)(C)C)cc23)cc1 | 2.12 µg/mL (≈ 5.08 µM) | 1.42 µg/mL (≈ 3.4 µM) | 

Continued, molecule first:

Row | SMILES | Selectivity ratio [1] | IC50 [4] | IC50 [5] | IC50 [2] | IC50 [3] | other results
10 | CN(C)Cc1cccc(/C=N/Nc2ncnc3sc(C(C)(C)C)cc23)n1 | 25 | 152 nM | 3800 nM | 0.381 µg/mL (≈ 1.03 µM) | 0.419 µg/mL (≈ 1.14 µM) | solubility [6]: 44 µg/mL (≈ 119 µM)
11 | CC(C)(C)c1cc2c(N/N=C/c3ccccc3)ncnc2s1 | > 33 | 1970 nM | > 64400 nM | 6.54 µg/mL (≈ 21.1 µM) |  | 
12 | COC(=O)c1ccc(/C=N/Nc2ncnc3sc(C(C)(C)C)cc23)cc1 |  | > 54300 nM | > 54300 nM |  |  | 
13 | CC(C)(C)c1cc2c(N/N=C/c3ccc4c(c3)CNCC4)ncnc2s1 | 5.3 | 93 nM | 492 nM | 0.069 µg/mL (≈ 0.189 µM) | 0.107 µg/mL (≈ 0.293 µM) | 
14 | CC(C)N1Cc2ccc(/C=N/Nc3ncnc4sc(C(C)(C)C)cc34)cc2C1 | 37.5 | 203 nM | 7620 nM | 0.134 µg/mL (≈ 0.34 µM) | 0.206 µg/mL (≈ 0.523 µM) | 
15 | CC(C)(C)c1cc2c(N/N=C/c3ccc4c(c3)CNC4)ncnc2s1 | 6.3 | 236 nM | 1480 nM | 0.071 µg/mL (≈ 0.202 µM) | 0.111 µg/mL (≈ 0.316 µM) | Activity [7]: Active; Activity [8]: Active; solubility [6]: 2.8 µg/mL (≈ 7.97 µM); Activity [9]: Active; inhibition in vivo at 260 mg/kg [10]: 61%; Activity [11]: 62%; Activity [12]: Non-toxic; Activity [13]: < 0%
16 | CC(C)(C)c1cc2c(N/N=C/c3ccc4c(c3)CCNC4)ncnc2s1 | 16.8 | 104 nM | 1750 nM | 0.049 µg/mL (≈ 0.134 µM) | 0.046 µg/mL (≈ 0.126 µM) | solubility [6]: 8.5 µg/mL (≈ 23.3 µM); Activity [14]: Active; Activity [15]: 2.2%; Activity [16]: Non-toxic; Activity [17]: 56%; inhibition in vivo at 300 mg/kg [18]: 5%
17 | CNCc1ccc(/C=N/Nc2ncnc3sc(C(C)(C)C)cc23)cc1 | 17.9 | 107 nM | 1920 nM | 0.044 µg/mL (≈ 0.124 µM) | 0.056 µg/mL (≈ 0.158 µM) | Activity [19]: Active; Activity [20]: 9.7%; solubility [6]: 783 µg/mL (≈ 2220 µM); inhibition in vivo at 350 mg/kg [21]: 57%; Activity [22]: 16%; Activity [14]: Active; Activity [23]: 57%; Activity [16]: Non-toxic; inhibition in vivo at 300 mg/kg [24]: 54%; Activity [25]: Non-toxic
